Experimental data: ChEMBL document CHEMBL2157980, “Discovery of SCH 900229, a Potent Presenilin 1 Selective γ-Secretase Inhibitor for the Treatment of Alzheimer's Disease” (ACS Med Chem Lett, 2012)
pIC50: −log10 of the molar value.

Key:
Mus musculus [1] = assay: Antialzheimer activity in transgenic CRND8 mouse assessed as decrease of amyloid beta-40 level in plasma at 30 mg/kg, po after 3 hrs; type: functional; set-up: scale not given: the % may be the effect or the level left
How it was run: (§1)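 CRND8 mice were dosed orally at 30 mg/kg. Aβ40 in plasma and cortex was measured 3 h post-dose and reported as % change, negative for lowering and positive for increase.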

Mus musculus [2] = assay: Antialzheimer activity in transgenic CRND8 mouse assessed as decrease of amyloid beta-40 level in cortex at 30 mg/kg, po after 3 hrs; type: functional; set-up: scale not given: the % may be the effect or the level left; how it was run: as §1
Presenilin-2 = Presenilin-2 (Homo sapiens, UniProt P49810); assay: Inhibition of PS2 gamma-secretase expressed in HEK cells harboring Awe-Lon gene assessed as reduction of amyloid beta-42 production; type: cell-based, HEK293
Sequence of Presenilin-2 (P49810 1-297 limits assumed): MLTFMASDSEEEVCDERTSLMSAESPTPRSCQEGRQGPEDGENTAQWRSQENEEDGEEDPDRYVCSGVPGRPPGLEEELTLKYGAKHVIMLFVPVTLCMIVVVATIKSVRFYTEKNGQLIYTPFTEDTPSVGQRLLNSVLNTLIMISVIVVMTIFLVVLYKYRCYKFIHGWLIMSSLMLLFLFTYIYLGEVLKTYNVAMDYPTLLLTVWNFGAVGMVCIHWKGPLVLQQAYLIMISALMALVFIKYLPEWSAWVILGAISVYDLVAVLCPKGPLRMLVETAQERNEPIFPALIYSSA
Sequence of Presenilin-2 (P49810 298-448 limits assumed): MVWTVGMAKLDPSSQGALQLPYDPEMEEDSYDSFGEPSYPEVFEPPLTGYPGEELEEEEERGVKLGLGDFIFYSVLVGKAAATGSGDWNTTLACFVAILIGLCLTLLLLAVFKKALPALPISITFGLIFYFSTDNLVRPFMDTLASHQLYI

Presenilin-1 [3] = biological target: T1, Presenilin-1 (Homo sapiens, UniProt P49768); assay: Inhibition of PS1 gamma-secretase expressed in HEK cells harboring Awe-Lon gene assessed as reduction of amyloid beta-40 production; type: cell-based, HEK293
How it was run: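 Cell-based Aβ40 production assay in HEK293 cells carrying APP Awe-Lon. IC50 was the average of at least two determinations, with standard deviation 20%.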

Presenilin-1 [4] = biological target: T1, Presenilin-1; assay: Inhibition of PS1 gamma-secretase assessed as reduction of amyloid beta-40 production by membrane based assay
How it was run: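 Aβ40 production was measured in a membrane-based assay. IC50 was the average of at least two measurements, with standard deviation 20%.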

[5] = Selectivity ratio of IC50 for PS2 gamma-secretase to IC50 for PS1 gamma-secretase
How it was run: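 Inhibitors were tested against reconstituted γ-secretase complexes containing PS1 or PS2. The result is expressed as the PS2/PS1 ratio of IC50 values.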

Mus musculus [6] = assay: Antialzheimer activity in B6C3F1 mouse assessed as reduction of amyloid beta-40 level in plasma at 10 mg/kg, po after 3 hrs; type: functional; set-up: scale not given: the % may be the effect or the level left
How it was run: (§2)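 B6C3F1 mice were dosed orally at 10 or 30 mg/kg. Aβ40 in plasma and cortex was measured 3 h after dosing and expressed as % change, with lowering shown as negative.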

Mus musculus [7] = assay: Antialzheimer activity in B6C3F1 mouse assessed as reduction of amyloid beta-40 level in cortex at 10 mg/kg, po after 3 hrs; type: functional; set-up: scale not given: the % may be the effect or the level left; how it was run: as §2

| pIC50 (Presenilin-2) | pIC50 (Presenilin-1 [3]) | pIC50 (Presenilin-1 [4]) | Ratio IC50 [5] | SMILES | Activity (Mus musculus [1]) [%] | Activity (Mus musculus [2]) [%] | Activity (Mus musculus [6]) [%] | Activity (Mus musculus [7]) [%] |
| --- | --- | --- | --- | --- | --- | --- | --- | --- |
| – | – | – | 6 | CC(C)S(=O)(=O)CC[C@@H]1OCC[C@@]2(S(=O)(=O)c3ccc(Cl)cc3)c3c(F)ccc(F)c3OC[C@@H]12 (racemic) [listing 2 of 2 here] | – | – | – | – |
| 8.52 | 8.10 | 8.22 | – | CC(C)S(=O)(=O)CC[C@@H]1OCC[C@@]2(S(=O)(=O)c3ccc(Cl)cc3)c3c(F)ccc(F)c3OC[C@@H]12 | – | – | 2 | 58 |

Second part, the compound before the results:

| SMILES | pIC50 (Presenilin-2) | pIC50 (Presenilin-1 [3]) | pIC50 (Presenilin-1 [4]) | Ratio IC50 [5] | Activity (Mus musculus [1]) [%] | Activity (Mus musculus [2]) [%] | Activity (Mus musculus [6]) [%] | Activity (Mus musculus [7]) [%] |
| --- | --- | --- | --- | --- | --- | --- | --- | --- |
| CC(C)S(=O)(=O)CC[C@@H]1OCC[C@@]2(S(=O)(=O)c3ccc(Cl)cc3)c3c(F)ccc(F)c3OC[C@@H]12 (racemic) [listing 1 of 2 here] | 8.00 | 7.59 | 7.62 | – | 20 | 57 | – | – |
| O=S(=O)(c1ccc(Cl)cc1)[C@]12CCO[C@H](CCO)[C@H]1COc1c(F)ccc(F)c12 | – | – | 6.49 | – | – | – | – | – |
| O=S(=O)(c1ccc(Cl)cc1)[C@@]12CCO[C@@H](CCO)[C@@H]1COc1c(F)ccc(F)c12 | 8.10 | 7.74 | 7.70 | – | – | – | – | – |
